# TCR CD3 inh: blocks the human TCR-CD3 interaction; inhibition, % at 9.4 µM; 0.37% of 360,000 active; AID 651800; TAMRA-labeled TCR probe fluorescence, biochemical; in the data active means inhibition above about 19%;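 further: recombinant mutant TCR 2C K166C tagged with TAMRA read by polarization; 0% = receptor in buffer alone and 100% = receptor with positive control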
# mABHD4 FP: inhibits mouse alpha/beta hydrolase domain 4 | AID 720543 | purified mABHD4, FP-Rh probe fluorescence polarization | 0.54% of 370,000 active | Q8VD66 | inhibition, % at 8.92 µM;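 active means inhibition exceeding the mean over every tested compound plus 3 SD, cut at about 30% in these data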;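 further: 0% = plate median of compound wells and 100% = S159A mutant with DMSO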
# Target sequence (Q8VD66 whole entry, looked up, the tested form may be a part): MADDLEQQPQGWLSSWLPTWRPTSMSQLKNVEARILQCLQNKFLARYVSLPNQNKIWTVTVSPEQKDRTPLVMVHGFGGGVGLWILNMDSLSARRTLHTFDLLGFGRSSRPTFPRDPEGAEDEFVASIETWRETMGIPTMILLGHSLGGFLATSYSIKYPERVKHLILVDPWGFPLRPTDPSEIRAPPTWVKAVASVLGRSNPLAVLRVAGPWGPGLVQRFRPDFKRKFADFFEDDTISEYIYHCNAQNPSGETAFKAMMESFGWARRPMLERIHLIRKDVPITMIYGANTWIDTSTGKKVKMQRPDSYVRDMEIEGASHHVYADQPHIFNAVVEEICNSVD
#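 Test system: mABHD4 protein | Buffer or medium: HEPES pH 7.0 buffer, 150 mM NaCl, 0.01% Pluronic F-127 | Probe or stimulus: FP-Rh fluorescent activity-based probe, added after compound pre-incubation | Timing: Pre-incubation 45 min, probe exposure 60 min, at 25 °C | Technique: Fluorescence polarization, excitation 525 nm, emission 598 nm, BODIPY TMR filters | Repeats: Single well per compound (singlicate)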
# SIAE inh: blocks human sialic acid acetylesterase | AID 1053197 | 0.69% of 370,000 active | Q9HAT2 | inhibition, % at 9.66 µM | SIAE FP-Rh probe binding, fluorescence polarization;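 active means inhibition above a cutoff: mean of compounds within the control limits plus 3 SD of those, cut at about 17% in these data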;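 further: 0% = plate median of compound wells and 100% = probe without SIAE protein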
# rCAG RNA binder: binds r(CAG) RNA repeats | inhibition, % at 3 µM | r(CAG) RNA repeat, TO-PRO-1 dye displacement fluorescence | 1.3% of 370,000 active;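 active means inhibition above the plate cutoff, the mean of all test compounds on that plate plus 3 SD, cut at about 35% in these data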;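 further: 0% = DMSO alone and 100% = 100 µM mitoxantrone as full dye displacement; higher means more dye released from RNA so lower well fluorescence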
# PRMT1 FP inh: PRMT1 (human) inhibition, primary screen; Q99873; recombinant PRMT1, activity-based probe fluorescence polarization; inhibition, % at 2.79 µM; 1.3% of 370,000 active;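 active means inhibition above about 21% made by adding two undisclosed values, limit read from the data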
# Target sequence (Q99873 whole entry, looked up): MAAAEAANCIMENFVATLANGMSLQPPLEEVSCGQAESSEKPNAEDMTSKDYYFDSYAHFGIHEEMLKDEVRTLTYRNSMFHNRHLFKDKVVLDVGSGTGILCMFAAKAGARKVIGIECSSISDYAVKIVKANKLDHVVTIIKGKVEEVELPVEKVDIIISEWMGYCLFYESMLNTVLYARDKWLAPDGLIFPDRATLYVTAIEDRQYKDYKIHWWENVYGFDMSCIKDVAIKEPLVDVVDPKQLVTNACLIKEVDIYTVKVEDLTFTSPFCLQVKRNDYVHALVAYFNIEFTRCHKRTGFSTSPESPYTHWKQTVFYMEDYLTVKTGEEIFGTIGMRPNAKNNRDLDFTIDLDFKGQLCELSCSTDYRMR
# rCAG binder conf: r(CAG) RNA repeat binding, confirmation | TO-PRO-1 dye displacement fluorescence | inhibition, % at 3 µM | 70% of 4,300 active | AID 652065 | shares compounds with rCAG RNA binder;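 active means inhibition above a per-plate cutoff, the mean inhibition of sample wells plus 3 SD, cut at about 35% in these data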;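 further: loss of TO-PRO-1 fluorescence as compound displaces dye from 1x1 AA loop RNA; 0% = DMSO only wells and 100% = 100 µM mitoxantrone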
# dCAG dye counter: disrupts DNA CAG TO-PRO-1 complex, flagging rCAG hits; shares compounds with rCAG RNA binder; d(CAG) DNA oligo TO-PRO-1 dye displacement, fluorescence; inhibition, % at 3 µM; 94% of 4,300 active;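 active means inhibition above its plate's cutoff, the mean test-well inhibition plus 3 SD, cut at about 4.8% in these data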;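 further: 0% = DNA dye mix with DMSO and 100% = 100 µM mitoxantrone; hits displace the dye from DNA and so lower well fluorescence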
# dCAG dye DR: counter-screen for rCAG binders: inhibitors of DNA CAG TO-PRO-1 complex; AID 686960; IC50, µM; DNA CAG/GTC duplex TO-PRO-1 dye displacement fluorescence; shares compounds with rCAG RNA binder; 20% of 250 active; in the data active means IC50 below about 10 µM
# Numbers without * were called inactive; i = inactive; nt = no result given. An excerpt weighted towards active compounds, which were near 3.3% of everything screened.
SMILES,TCR CD3 inh,mABHD4 FP,SIAE inh,rCAG RNA binder,PRMT1 FP inh,rCAG binder conf,dCAG dye counter,others
CCCCOc1ccc(S(=O)(=O)NC(=O)C2(C)CCN2C(=O)Cc2ccccc2Cl)cc1 (stereo unspecified),1.8,2.4,-1.1,43.5*,-2.2,37.9*,9.1*,
O=C(CSc1nc2ccccc2c(=O)n1Cc1ccccc1)Nc1ccc(Br)cc1C(=O)O,-1.9,-48.8,-26.3,66.2*,4.2,83.5*,55.7*,
COc1ccc(/C=C2\SC(=S)NC2=O)cc1OS(=O)(=O)c1ccc(NC(C)=O)cc1,0.1,-41.1,-102.1,87.8*,1.1,77.9*,35.4*,
N#Cc1ccc(Oc2ccc(C#N)c(C#N)c2)cc1C#N,-3.3,6.1,-2.1,0.2,0.7,nt,nt,
O=C(O)c1ccc(COc2ccccc2/C=C2\NC(=O)N(Cc3ccccc3)C2=O)cc1,-0.5,-2.6,-2.7,42.7*,-0.1,45.6*,10.6*,
Cc1ccc(NC(=O)Nc2nc(-c3ccc(C)s3)cs2)cc1,7.4,-1.8,3.8,52.4*,2.6,17.5,21.5*,
Cc1ccc(S(=O)(=O)Nc2ccc(Br)cc2/C=N/n2cnnc2)cc1,-1.6,-6.5,-0.2,44.8*,-0.1,39.5*,12.5*,
COC(=O)[C@H]1C[C@@]2(n3ccc4ccccc43)c3ccccc3N[C@H]2N1,nt,10.5,3.4,9.2,4.1,nt,nt,
COc1ccc(S(=O)(=O)Nc2ccc(N3CCOCC3)cc2)cc1Br,5.7,-0.8,2.6,6.2,1.1,nt,nt,
Fc1ccc(C2=Nc3cccc4cccc(c34)N2)cc1,4.8,8.9,3.1,5.3,5.1,nt,nt,
C[C@@H]1CN([C@@H](C)CO)C(=O)CCCn2cc(nn2)CO[C@H]1CN(C)C(=O)c1ccc(N2CCN(C)CC2)cc1,-5.5,3.3,1.8,-1.2,-0.6,nt,nt,
COC1=C[C@H](C(=O)NCc2ccccc2)[C@H](C)[C@@H](c2ccccc2)CC1=O,nt,0.1,-1.1,2.2,0.8,nt,nt,
O[C@@H]1[C@@H](O)[C@H](n2c3ccc(Cl)cc3c3ccc4c5cc(Cl)ccc5[nH]c4c32)OC[C@H]1O,nt,-0.6,-11.5,51.1*,2.4,43.5*,26.7*,
O=C(/C=C/c1ccco1)NC(=S)Nc1nc(-c2ccc3ccccc3c2)cs1,-1.0,-12.6,-18.0,40.1*,-2.7,20.0,13.8*,
O=C(Nc1ccc(OC(=O)c2ccco2)cc1)c1ccco1,-1.2,-4.2,-6.6,1.5,-1.8,nt,nt,
CC1(C)CC(=O)C=C(Nc2ccccc2NC(=O)c2cccc(F)c2F)C1,nt,4.4,0.4,-0.5,1.2,nt,nt,
Cc1cc(NC(=S)N(Cc2ccc(Cl)cc2)Cc2ccc(C(=O)O)cc2)ccc1Cl,6.3,-23.3,-3.1,69.4*,-1.0,82.6*,46.8*,
Cc1ccc(S(=O)(=O)N2CCOCC2)cc1NC(=O)c1cc(-c2ccccn2)nc2ccccc12,-7.7,-10.7,-8.1,5.9,-3.2,nt,nt,
COc1ccc(S[C@]2(C(=O)N3CCOCC3)CC(=O)N(c3ccc(OC)cc3)[C@@H]2c2ccc(OC)cc2)cc1,nt,-7.2,2.2,6.0,-1.3,nt,nt,
COc1ccc(CN2C[C@]3(C=C4CCCCC4n4c(=O)n(-c5ccccc5)c(=O)n43)N(C(=O)OCc3ccccc3)C2=NC(=O)c2ccccc2)c(OC)c1 (stereo partly specified),nt,-0.6,0.5,11.8,-1.8,nt,nt,
COc1ccccc1/C=C/C=N/Nc1cccc(C(=O)O)c1,-1.9,16.1,3.8,36.0*,3.9,36.9*,9.3*,
Cc1cccc(Nc2nnc(SCC(O)=C(C#N)c3nc4ccccc4[nH]3)s2)c1,-6.8,4.4,-13.6,41.9*,2.6,48.1*,24.3*,
CC(C)(C)OC(=O)N1CCC(Cc2cc(-c3cccc(Br)c3)no2)(C(=O)O)CC1,-4.2,-0.4,-0.2,48.3*,2.4,49.0*,13.8*,dCAG dye DR=>29.9
CCc1nnc(NS(=O)(=O)c2ccc(NCc3cc(Cl)cc(Cl)c3O)cc2)s1,0.8,-23.4,10.0,69.9*,2.1,36.8*,9.5*,
COc1ccccc1Cc1c(-c2ccccc2)nc2ccc(Br)cn12,-4.3,4.4,1.0,16.8,-0.7,nt,nt,
SMILES,TCR CD3 inh,mABHD4 FP,SIAE inh,rCAG RNA binder,PRMT1 FP inh,rCAG binder conf,dCAG dye counter,others
Cc1ccc(CN2C(=O)C(CC(C)C)Nc3ncnc(N4CCN(c5ccccn5)CC4)c32)cc1 (stereo unspecified),5.9,-14.7,3.8,-4.4,-2.9,nt,nt,
O=c1[nH]c2cc3c(cc2cc1CN(Cc1nnnn1CC1CCCO1)C1CCCC1)OCO3 (stereo unspecified),-6.0,2.8,-2.7,-4.5,0.5,nt,nt,
COc1cc(-n2c(C)nc3cc(C(=O)N4CCCC4)ccc32)cc(OC)c1OC,nt,-6.2,-7.8,1.1,1.5,nt,nt,
COc1ccc(/C=C2\CC3(OC(=O)c4ccco4)CCCN2C3)cc1 (stereo unspecified),nt,2.0,2.5,2.3,-0.1,nt,nt,
Cc1ccccc1Cn1cc(CN2[C@@H](CC(C)C)COc3cccc(F)c3S2(=O)=O)nn1,nt,-6.5,-3.5,0.9,-0.7,nt,nt,
c1ccc(CNc2nc3ccccc3[nH]2)cc1,-5.1,7.1,-0.1,1.2,1.9,nt,nt,
CCOc1cc(/C=C2\SC(=Nc3ccccc3)N(c3ccccc3)C2=O)ccc1OCC(=O)O,-1.3,-17.3,-9.6,65.4*,0.5,70.7*,29.7*,dCAG dye DR=i
COc1cc(/C=C2/C(=O)NN(c3cccc(F)c3)C2=O)ccc1OC(=O)c1ccco1,-0.1,19.1,-4.5,45.7*,14.8,81.7*,44.5*,
CNC(=S)N/N=C/c1ccc(-c2ccc(Cl)c([N+](=O)[O-])c2)o1,1.8,5.4,8.0,1.2,-0.2,nt,nt,
FC(F)(F)c1cc(Cl)c2nc(-c3ccc(Cl)cc3)c(Cc3ccsc3)n2c1,-1.8,-65.9,-12.7,51.2*,4.8,16.1,6.1*,
Cc1ccc(C)c(Cn2c(=O)n(CCC(=O)NCc3ccco3)c(=O)c3ccccc32)c1,7.6,-1.8,-18.4,-2.5,-0.6,nt,nt,
CCCCCCSc1nc(O)c(C2OC(=O)c3c2ccc(OC)c3OC)c(=O)n1CC (stereo unspecified),-6.3,1.9,5.4,38.6*,2.9,35.9*,8.3*,
Cc1[nH]n(-c2ccccc2)c(=O)c1N=Nc1ccc2c(c1)OCCO2,0.8,2.8,6.8,1.0,-0.3,nt,nt,
CN(CC#Cc1ccccc1)C(N)=NC(=O)/C=C/c1cccc(C(F)(F)F)c1,nt,-2.2,-0.8,1.2,6.2,nt,nt,
O=C(/C=C/c1ccco1)NC(=S)Nc1nc(-c2ccc(Cl)cc2)cs1,-0.6,-0.8,-5.1,14.7,8.3,nt,nt,
O=C(O)CC/C(=C/c1cccc(NC(=O)c2ccccc2Cl)c1)c1nc2ccccc2s1,9.0,-32.8,-24.6,71.5*,0.4,75.4*,40.1*,
